This is an account of results in ChEMBL document CHEMBL1138520, “Molecular and conformational determinants of pituitary adenylate cyclase-activating polypeptide (PACAP) for activation of the PAC1 receptor” (J Med Chem, 2009).

Assay [1] addresses T1, Pituitary adenylate cyclase-activating polypeptide type I receptor (Homo sapiens, UniProt P41586). Briefly: Agonist activity at human recombinant PAC1 receptor expressed in CHO cells assessed as PACAP38-induced calcium mobilization by FLIPR assay. It is filed as functional, cell-based. A digest of the protocol: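 CHO cells stably expressing recombinant human PAC1, plated 24 h before assay, loaded with fluo-4 AM for 60 min at 37 °C in the dark, then rinsed into HBSS for 15 min at 37 °C. EC50 and efficacy came from nonlinear regression; 4-10 independent assays in duplicate.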
Target sequence in this assay (P41586 whole entry): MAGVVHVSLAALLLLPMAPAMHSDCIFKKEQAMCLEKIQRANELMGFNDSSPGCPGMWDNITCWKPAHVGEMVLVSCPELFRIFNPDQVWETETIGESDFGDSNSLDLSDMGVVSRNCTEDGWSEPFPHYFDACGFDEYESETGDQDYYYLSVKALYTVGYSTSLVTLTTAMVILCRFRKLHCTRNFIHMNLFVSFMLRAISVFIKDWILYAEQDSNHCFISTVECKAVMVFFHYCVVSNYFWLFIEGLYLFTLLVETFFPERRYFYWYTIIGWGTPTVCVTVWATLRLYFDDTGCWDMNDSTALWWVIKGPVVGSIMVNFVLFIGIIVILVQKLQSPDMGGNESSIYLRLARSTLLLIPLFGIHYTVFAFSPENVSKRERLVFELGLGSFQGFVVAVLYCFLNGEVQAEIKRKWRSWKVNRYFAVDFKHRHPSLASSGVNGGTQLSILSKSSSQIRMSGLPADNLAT

The target of assay [2] is T1, Pituitary adenylate cyclase-activating polypeptide type I receptor. Description: Displacement of [125I]Ac-PACAP27 from human recombinant PAC1 receptor expressed in CHO cells by gamma- counter. It is filed as cell-based.
Target sequence in this assay (P41586 whole entry): as above
For assay [3] the target is unchanged. Briefly: Agonist activity at human recombinant PAC1 receptor expressed in CHO cells assessed as PACAP38-induced calcium mobilization by FLIPR assay relative to PACAP38. It is filed as functional, cell-based. A digest of the protocol: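 CHO cells stably expressing recombinant human PAC1, plated 24 h before assay, loaded with fluo-4 AM for 60 min at 37 °C in the dark, then rinsed into HBSS for 15 min at 37 °C. Peptide was added 18 s into a 150 s read (ex 480/em 525 nm), at final concentrations of 1 × 10-12 to 1 × 10^-5 M. Response was normalised to 1 × 10^-5 M PACAP38 on each plate. EC50 and efficacy came from nonlinear regression; 4-10 independent assays in duplicate.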
Target sequence in this assay (P41586 21-468 limits assumed): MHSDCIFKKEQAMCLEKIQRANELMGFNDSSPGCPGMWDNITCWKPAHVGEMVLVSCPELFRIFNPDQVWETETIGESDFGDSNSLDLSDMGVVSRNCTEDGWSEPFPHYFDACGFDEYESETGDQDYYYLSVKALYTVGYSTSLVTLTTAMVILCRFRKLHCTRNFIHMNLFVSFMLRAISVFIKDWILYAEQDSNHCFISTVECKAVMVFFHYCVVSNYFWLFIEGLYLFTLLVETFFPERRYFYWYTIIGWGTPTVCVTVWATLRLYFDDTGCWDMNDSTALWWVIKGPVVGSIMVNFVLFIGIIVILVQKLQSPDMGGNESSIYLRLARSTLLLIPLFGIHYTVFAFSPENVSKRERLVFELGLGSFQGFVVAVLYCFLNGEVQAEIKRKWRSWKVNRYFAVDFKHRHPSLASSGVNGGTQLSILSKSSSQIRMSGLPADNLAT

The structures appear in SMILES notation. Where a SMILES comes first, the peptide text is derived from it. [ ]: non-standard residue; d: D form. Bip = N[C@@H](Cc1ccc(-c2ccccc2)cc1)C(=O)O; Aib = CC(C)(N)C(=O)O

As to `CC[C@H](C)[C@H](NC(=O)C(C)(C)NC(=O)[C@H](CC(=O)O)NC(=O)[C@H](CO)NC(=O)[C@@H](N)Cc1cnc[nH]1)C(=O)N[C@@H](Cc1ccccc1)C(=O)N[C@H](C(=O)N[C@@H](CC(=O)O)C(=O)N[C@@H](CO)C(=O)N[C@@H](Cc1ccc(O)cc1)C(=O)N[C@@H](CO)C(=O)N[C@@H](CCCNC(=N)N)C(=O)N[C@@H](Cc1ccc(O)cc1)C(=O)N[C@@H](CCCNC(=N)N)C(=O)N[C@@H](CCCCN)C(=O)N[C@@H](CCC(N)=O)C(=O)N[C@@H](CCSC)C(=O)N[C@@H](C)C(=O)N[C@H](C(=O)N[C@@H](CCCCN)C(=O)N[C@@H](CCCCN)C(=O)N[C@@H](Cc1ccc(O)cc1)C(=O)N[C@@H](CC(C)C)C(=O)N[C@@H](C)C(=O)N[C@@H](C)C(=O)N[C@H](C(=O)N[C@@H](CC(C)C)C(=O)NCC(=O)N[C@@H](CCCCN)C(=O)N[C@@H](CCCNC(=N)N)C(=O)N[C@@H](Cc1ccc(O)cc1)C(=O)N[C@@H](CCCCN)C(=O)N[C@@H](CCC(N)=O)C(=O)N[C@@H](CCCNC(=N)N)C(=O)N[C@H](C(=O)N[C@@H](CCCCN)C(=O)N[C@@H](CC(N)=O)C(=O)N[C@@H](CCCCN)C(N)=O)C(C)C)C(C)C)C(C)C)[C@@H](C)O` (H-HSD[Aib]IFTDSYSRYRKQMAVKKYLAAVLGKRYKQRVKNK-NH2), the 50% effective concentration (EC50) in assay [1] came to 3.3 nM. Moreover, the half-inhibitory concentration (IC50) in assay [2] turned out to be 9.2 nM. For the same compound, in assay [3], the Emax came to 84%.
Consider `CC[C@H](C)[C@H](NC(=O)CNC(=O)[C@H](CC(=O)O)NC(=O)[C@H](CO)NC(=O)[C@@H](N)Cc1cnc[nH]1)C(=O)N[C@@H](Cc1ccc(O)cc1)C(=O)N[C@H](C(=O)N[C@@H](CC(=O)O)C(=O)N[C@@H](CO)C(=O)N[C@@H](Cc1ccc(O)cc1)C(=O)N[C@@H](CO)C(=O)N[C@@H](CCCNC(=N)N)C(=O)N[C@@H](Cc1ccc(O)cc1)C(=O)N[C@@H](CCCNC(=N)N)C(=O)N[C@@H](CCCCN)C(=O)N[C@@H](CCC(N)=O)C(=O)N[C@@H](CCSC)C(=O)N[C@@H](C)C(=O)N[C@H](C(=O)N[C@@H](CCCCN)C(=O)N[C@@H](CCCCN)C(=O)N[C@@H](Cc1ccc(O)cc1)C(=O)N[C@@H](CC(C)C)C(=O)N[C@@H](C)C(=O)N[C@@H](C)C(=O)N[C@H](C(=O)N[C@@H](CC(C)C)C(N)=O)C(C)C)C(C)C)[C@@H](C)O`, for which, in assay [1], the EC50 was determined as 7.7 nM. Also, the IC50 in assay [2] stood at 7.9 nM. Besides, the Emax in assay [3] turned out to be 108%.
The like results for `CC[C@H](C)[C@H](NC(=O)CNC(=O)[C@H](CC(=O)O)NC(=O)[C@H](CO)NC(=O)[C@@H](N)Cc1cnc[nH]1)C(=O)N[C@@H](Cc1ccc(-c2ccccc2)cc1)C(=O)N[C@H](C(=O)N[C@@H](CC(=O)O)C(=O)N[C@@H](CO)C(=O)N[C@@H](Cc1ccc(O)cc1)C(=O)N[C@@H](CO)C(=O)N[C@@H](CCCNC(=N)N)C(=O)N[C@@H](Cc1ccc(O)cc1)C(=O)N[C@@H](CCCNC(=N)N)C(=O)N[C@@H](CCCCN)C(=O)N[C@@H](CCC(N)=O)C(=O)N[C@@H](CCSC)C(=O)N[C@@H](C)C(=O)N[C@H](C(=O)N[C@@H](CCCCN)C(=O)N[C@@H](CCCCN)C(=O)N[C@@H](Cc1ccc(O)cc1)C(=O)N[C@@H](CC(C)C)C(=O)N[C@@H](C)C(=O)N[C@@H](C)C(=O)N[C@H](C(=O)N[C@@H](CC(C)C)C(=O)NCC(=O)N[C@@H](CCCCN)C(=O)N[C@@H](CCCNC(=N)N)C(=O)N[C@@H](Cc1ccc(O)cc1)C(=O)N[C@@H](CCCCN)C(=O)N[C@@H](CCC(N)=O)C(=O)N[C@@H](CCCNC(=N)N)C(=O)N[C@H](C(=O)N[C@@H](CCCCN)C(=O)N[C@@H](CC(N)=O)C(=O)N[C@@H](CCCCN)C(N)=O)C(C)C)C(C)C)C(C)C)[C@@H](C)O` (H-HSDGI[Bip]TDSYSRYRKQMAVKKYLAAVLGKRYKQRVKNK-NH2) were, in that order, 1.1 nM, 5.4 nM and 105%.
Regarding `CC[C@H](C)[C@H](NC(=O)CNC(=O)[C@H](CC(=O)O)NC(=O)[C@H](CO)NC(=O)[C@@H](N)Cc1cn(C)cn1)C(=O)N[C@@H](Cc1ccccc1)C(=O)N[C@H](C(=O)N[C@@H](CC(=O)O)C(=O)N[C@@H](CO)C(=O)N[C@@H](Cc1ccc(O)cc1)C(=O)N[C@@H](CO)C(=O)N[C@@H](CCCN=C(N)N)C(=O)N[C@@H](Cc1ccc(O)cc1)C(=O)N[C@@H](CCCN=C(N)N)C(=O)N[C@@H](CCCCN)C(=O)N[C@@H](CCC(N)=O)C(=O)N[C@@H](CCSC)C(=O)N[C@@H](C)C(=O)N[C@H](C(=O)N[C@@H](CCCCN)C(=O)N[C@@H](CCCCN)C(=O)N[C@@H](Cc1ccc(O)cc1)C(=O)N[C@@H](CC(C)C)C(=O)N[C@@H](C)C(=O)N[C@@H](C)C(=O)N[C@H](C(=O)N[C@@H](CC(C)C)C(=O)NCC(=O)N[C@@H](CCCCN)C(=O)N[C@@H](CCCN=C(N)N)C(=O)N[C@@H](Cc1ccc(O)cc1)C(=O)N[C@@H](CCCCN)C(=O)N[C@@H](CCC(N)=O)C(=O)N[C@@H](CCCN=C(N)N)C(=O)N[C@H](C(=O)N[C@@H](CCCCN)C(=O)N[C@@H](CC(N)=O)C(=O)N[C@@H](CCCCN)C(N)=O)C(C)C)C(C)C)C(C)C)[C@@H](C)O`, in assay [1], the EC50 worked out at 37.6 nM. In addition, the IC50 in assay [2] was 11.3 nM.
The like results for `CC[C@H](C)[C@H](NC(=O)CNC(=O)[C@H](CC(=O)O)NC(=O)[C@H](CO)NC(=O)[C@H](C)N)C(=O)N[C@@H](Cc1ccccc1)C(=O)N[C@H](C(=O)N[C@@H](CC(=O)O)C(=O)N[C@@H](CO)C(=O)N[C@@H](Cc1ccc(O)cc1)C(=O)N[C@@H](CO)C(=O)N[C@@H](CCCN=C(N)N)C(=O)N[C@@H](Cc1ccc(O)cc1)C(=O)N[C@@H](CCCN=C(N)N)C(=O)N[C@@H](CCCCN)C(=O)N[C@@H](CCC(N)=O)C(=O)N[C@@H](CCSC)C(=O)N[C@@H](C)C(=O)N[C@H](C(=O)N[C@@H](CCCCN)C(=O)N[C@@H](CCCCN)C(=O)N[C@@H](Cc1ccc(O)cc1)C(=O)N[C@@H](CC(C)C)C(=O)N[C@@H](C)C(=O)N[C@@H](C)C(=O)N[C@H](C(=O)N[C@@H](CC(C)C)C(=O)NCC(=O)N[C@@H](CCCCN)C(=O)N[C@@H](CCCN=C(N)N)C(=O)N[C@@H](Cc1ccc(O)cc1)C(=O)N[C@@H](CCCCN)C(=O)N[C@@H](CCC(N)=O)C(=O)N[C@@H](CCCN=C(N)N)C(=O)N[C@H](C(=O)N[C@@H](CCCCN)C(=O)N[C@@H](CC(N)=O)C(=O)N[C@@H](CCCCN)C(N)=O)C(C)C)C(C)C)C(C)C)[C@@H](C)O` (H-ASDGIFTDSYSRYRKQMAVKKYLAAVLGKRYKQRVKNK-NH2) were, in that order, 11 nM and 49.3 nM.
The like results for `CC[C@H](C)[C@H](NC(=O)CNC(=O)[C@H](CC(=O)O)NC(=O)[C@H](CO)NC(=O)[C@@H](N)Cc1cnc[nH]1)C(=O)N[C@@H](Cc1ccccc1)C(=O)N[C@@H](C(=O)N[C@@H](CC(=O)O)C(=O)N[C@@H](CO)C(=O)N[C@@H](Cc1ccc(O)cc1)C(=O)N[C@@H](CO)C(=O)N[C@@H](CCCNC(=N)N)C(=O)N[C@@H](Cc1ccc(O)cc1)C(=O)N[C@@H](CCCNC(=N)N)C(=O)N[C@@H](CCCCN)C(=O)N[C@@H](CCC(N)=O)C(=O)N[C@@H](CCSC)C(=O)N[C@@H](C)C(=O)N[C@H](C(=O)N[C@@H](CCCCN)C(=O)N[C@@H](CCCCN)C(=O)N[C@@H](Cc1ccc(O)cc1)C(=O)N[C@@H](CC(C)C)C(=O)N[C@@H](C)C(=O)N[C@@H](C)C(=O)N[C@H](C(=O)N[C@@H](CC(C)C)C(=O)NCC(=O)N[C@@H](CCCCN)C(=O)N[C@@H](CCCNC(=N)N)C(=O)N[C@@H](Cc1ccc(O)cc1)C(=O)N[C@@H](CCCCN)C(=O)N[C@@H](CCC(N)=O)C(=O)N[C@@H](CCCNC(=N)N)C(=O)N[C@H](C(=O)N[C@@H](CCCCN)C(=O)N[C@@H](CC(N)=O)C(=O)N[C@@H](CCCCN)C(N)=O)C(C)C)C(C)C)C(C)C)[C@H](C)O` were, in that order, 7.3 nM and 119 nM.
Take `CC[C@H](C)[C@H](NC(=O)CNC(=O)[C@H](CC(=O)O)NC(=O)[C@H](CO)N(C)C(=O)[C@@H](N)Cc1cnc[nH]1)C(=O)N[C@@H](Cc1ccccc1)C(=O)N[C@H](C(=O)N[C@@H](CC(=O)O)C(=O)N[C@@H](CO)C(=O)N[C@@H](Cc1ccc(O)cc1)C(=O)N[C@@H](CO)C(=O)N[C@@H](CCCNC(=N)N)C(=O)N[C@@H](Cc1ccc(O)cc1)C(=O)N[C@@H](CCCNC(=N)N)C(=O)N[C@@H](CCCCN)C(=O)N[C@@H](CCC(N)=O)C(=O)N[C@@H](CCSC)C(=O)N[C@@H](C)C(=O)N[C@H](C(=O)N[C@@H](CCCCN)C(=O)N[C@@H](CCCCN)C(=O)N[C@@H](Cc1ccc(O)cc1)C(=O)N[C@@H](CC(C)C)C(=O)N[C@@H](C)C(=O)N[C@@H](C)C(=O)N[C@H](C(=O)N[C@@H](CC(C)C)C(N)=O)C(C)C)C(C)C)[C@@H](C)O`: the EC50 in assay [1] was determined as 48.8 nM. Further, the Emax in assay [3] was 93%.
The like results for `CC[C@H](C)[C@H](NC(=O)CNC(=O)[C@H](CC(=O)O)NC(=O)[C@H](CO)NC(=O)[C@H](N)Cc1cnc[nH]1)C(=O)N[C@@H](Cc1ccccc1)C(=O)N[C@H](C(=O)N[C@@H](CC(=O)O)C(=O)N[C@@H](CO)C(=O)N[C@@H](Cc1ccc(O)cc1)C(=O)N[C@@H](CO)C(=O)N[C@@H](CCCNC(=N)N)C(=O)N[C@@H](Cc1ccc(O)cc1)C(=O)N[C@@H](CCCNC(=N)N)C(=O)N[C@@H](CCCCN)C(=O)N[C@@H](CCC(N)=O)C(=O)N[C@@H](CCSC)C(=O)N[C@@H](C)C(=O)N[C@H](C(=O)N[C@@H](CCCCN)C(=O)N[C@@H](CCCCN)C(=O)N[C@@H](Cc1ccc(O)cc1)C(=O)N[C@@H](CC(C)C)C(=O)N[C@@H](C)C(=O)N[C@@H](C)C(=O)N[C@H](C(=O)N[C@@H](CC(C)C)C(=O)NCC(=O)N[C@@H](CCCCN)C(=O)N[C@@H](CCCNC(=N)N)C(=O)N[C@@H](Cc1ccc(O)cc1)C(=O)N[C@@H](CCCCN)C(=O)N[C@@H](CCC(N)=O)C(=O)N[C@@H](CCCNC(=N)N)C(=O)N[C@H](C(=O)N[C@@H](CCCCN)C(=O)N[C@@H](CC(N)=O)C(=O)N[C@@H](CCCCN)C(N)=O)C(C)C)C(C)C)C(C)C)[C@@H](C)O` were, in that order, 2.9 nM and 107%.
